In ChEMBL document CHEMBL1145529, “Synthesis of novel quinolone and quinoline-2-carboxylic acid (4-morpholin-4-yl-phenyl)amides: a late-stage diversification approach to potent 5HT1B antagonists” (Bioorg Med Chem, 2007):

Columns and labels:
[1] = target: T1, 5-hydroxytryptamine receptor 1B (Homo sapiens, UniProt P28222); experiment: Displacement of [3H]GR125743 from 5HT1B receptor transfected in CHO cells; format: cell-based
Outline: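 Competition binding used a stably transfected CHO cell line expressing 5HT1B receptor. [3H]-GR125743 was the radioligand, and Ki values were derived from displacement.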

[2] = target: T1, 5-hydroxytryptamine receptor 1B; experiment: Antagonist activity at 5HT1B receptor expressed in CHO cells assessed as effect on 5-HT-induced stimulation of [35S]GTP-gamma-S binding at 10 uM; format: functional, cell-based

T1 sequence (P28222 whole entry): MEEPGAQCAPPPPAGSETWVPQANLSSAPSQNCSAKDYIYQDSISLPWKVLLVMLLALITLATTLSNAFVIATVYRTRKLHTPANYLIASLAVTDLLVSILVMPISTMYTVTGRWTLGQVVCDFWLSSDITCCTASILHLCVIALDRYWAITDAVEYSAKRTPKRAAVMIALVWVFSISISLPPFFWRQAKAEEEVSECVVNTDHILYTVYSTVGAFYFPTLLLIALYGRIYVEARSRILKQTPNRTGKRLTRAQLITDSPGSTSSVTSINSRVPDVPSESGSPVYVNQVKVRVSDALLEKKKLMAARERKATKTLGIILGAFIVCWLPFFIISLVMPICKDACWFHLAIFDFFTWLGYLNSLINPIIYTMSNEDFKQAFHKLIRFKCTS

Row | Structure (SMILES) | Ki [1] [nM] | Intrinsic activity [2] [%]
1 | COc1cc(N(C)C2CCN(C)C2)c2[nH]c(C(=O)Nc3ccc(N4CCOCC4)cc3)cc(=O)c2c1 (stereo not given) | > 1000 | 
2 | COc1cc(N2CCN(C)CC2)c2[nH]c(C(=O)Nc3ccc(N4CCOCC4)cc3)cc(=O)c2c1 | 3.5 | -34
3 | CNc1cc(C(=O)Nc2ccc(N3CCOCC3)cc2)nc2c(N3CCN(C)CC3)cc(OC)cc12 | 1300 | 
4 | COc1cc(N(C)CCN(C)C)c2[nH]c(C(=O)Nc3ccc(N4CCOCC4)cc3)cc(=O)c2c1 | 392 | 
5 | COc1cc(N2CC[C@@H](N(C)C)C2)c2[nH]c(C(=O)Nc3ccc(N4CCOCC4)cc3)cc(=O)c2c1 | 35 | 
6 | COc1cc(N2CC[C@H](N(C)C)C2)c2[nH]c(C(=O)Nc3ccc(N4CCOCC4)cc3)cc(=O)c2c1 | > 1000 | 
7 | COc1cc(N(C)CCCN(C)C)c2[nH]c(C(=O)Nc3ccc(N4CCOCC4)cc3)cc(=O)c2c1 | 292 | 
8 | COc1cc(N2CCN(C)CC2)c2nc(C(=O)Nc3ccc(N4CCOCC4)cc3)cc(N(C)C)c2c1 | 51 | 
9 | COc1cc(C(=O)Nc2ccc(N3CCOCC3)cc2)nc2c(N3CCN(C)CC3)cc(F)cc12 | 30 | 
10 | CN1CCN(c2cc(F)cc3c(=O)cc(C(=O)Nc4ccc(N5CCOCC5)cc4)[nH]c23)CC1 | 9.3 | -34
11 | CCN1CCC(N(CC)c2cc(OC)cc3c(=O)cc(C(=O)Nc4ccc(N5CCOCC5)cc4)[nH]c23)C1 (stereo not given) | 170 | 
12 | COc1cc(N2CCCN(C)CC2)c2[nH]c(C(=O)Nc3ccc(N4CCOCC4)cc3)cc(=O)c2c1 | 0.9 | -34
